Sampled rows, rich in hits. Any-hit rate of the full collection: about 2.5%.
MLL AF4-AF9 inh: inhibitors of AF4 peptide binding to AF9, primary screen, biochemical, AlphaScreen, biotin-AF4 peptide, FLAG-AF9, single point | Protein AF-9 (Homo sapiens), P42568 | actives 0.47% (n = 350,000) | inhibition, % at 10 µM;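 active = every replicate reaching a set inhibition limit, whatever the replicate mean, cut at about 25% in these data; inconclusive = mean inhibition reaches that limit but some replicates miss it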;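 note: 0% = plate neutral control median and 100% = total signal loss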
Target sequence (P42568 whole entry, looked up): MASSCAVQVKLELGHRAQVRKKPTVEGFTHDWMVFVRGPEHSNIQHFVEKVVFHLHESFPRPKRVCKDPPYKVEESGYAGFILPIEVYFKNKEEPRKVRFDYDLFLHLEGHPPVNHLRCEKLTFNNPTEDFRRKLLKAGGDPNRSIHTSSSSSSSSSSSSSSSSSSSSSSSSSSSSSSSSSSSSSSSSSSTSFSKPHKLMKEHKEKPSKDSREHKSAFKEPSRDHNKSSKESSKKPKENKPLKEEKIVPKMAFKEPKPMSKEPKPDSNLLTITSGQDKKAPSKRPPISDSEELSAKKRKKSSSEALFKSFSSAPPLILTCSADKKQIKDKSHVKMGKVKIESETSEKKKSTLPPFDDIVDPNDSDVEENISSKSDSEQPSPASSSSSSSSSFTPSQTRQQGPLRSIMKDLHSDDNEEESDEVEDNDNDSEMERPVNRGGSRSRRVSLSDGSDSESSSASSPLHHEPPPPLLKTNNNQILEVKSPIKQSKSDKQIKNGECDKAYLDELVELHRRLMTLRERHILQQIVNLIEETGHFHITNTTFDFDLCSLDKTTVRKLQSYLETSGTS
Env fusion inh: inhibitors of HIV-1 Env-driven cell-cell fusion, primary screen, HeLa-JRFL effector, CEM21 target cells, luciferase | inhibition, % at 12.3 µM | actives 1.1% (n = 360,000);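 active = mean replicate inhibition score of at least 50 and every replicate individually at or above 50; inconclusive = only one of the two criteria met; inactive = mean below 50 and not all replicates reaching 50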;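 note: 0% = plate neutral controls and 100% = maraviroc near 300 nM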
EWS-Fli inh: EWS/Fli-driven NR0B1 reporter inhibitors, primary screen, A673 cells, NR0B1 luciferase, luminescence, MLPCN library. actives 0.67% (n = 350,000). viability-normalised. inhibition, % at 12.6 µM;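 active = mean inhibition of at least 50% after viability correction, with every replicate also passing that limit; inconclusive = mean reaches 50% but only one of two replicates passes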;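 note: firefly luciferase signal divided by Alamar Blue viability fluorescence both relative to DMSO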
PAX8 reporter: inhibitors of PAX8-driven TPO luciferase reporter, primary screen, RMG-I cells, single concentration; inhibition, % at 12.6 µM; SteadyGlo, 24 h; AID 652154, 2013; actives 1.2% (n = 360,000);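 active = mean replicate inhibition at least 60% with every replicate also reaching 60%; inconclusive = only one of the two criteria is met; inactive = mean below 60% and not all replicates reaching 60%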;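 note: luciferase light reporting Pax8 driven TPO promoter activity; plate controls were median of neutral control wells for no effect and mitoxantrone controls for full effect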
Glyco luc inh: increase of ERlucT glycosylation luciferase signal, primary screen, N-linked glycosylation inhibitor project, D54 ERlucT cells, luminescence, set 2. D54 ERlucT glycosylation luciferase reporter, 24 h; percent of 100 nM tunicamycin response. reporter increase, % at 12.5 µM. actives 0.23% (n = 360,000). AID 588692, 2011;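 active = mean luciferase reporter signal, scaled so untreated is 0 and the glycosylation-blocking control 100, at or above a set limit in every replicate; inconclusive = mean reaches the limit but not every replicate does; inactive = mean below the limit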;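 note: luciferase carries N-glycosylation sites so blocking glycosylation raises the light; 0% = median of neutral control wells and 100% = median of 100 nM tunicamycin wells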
FN deposit inh: inhibitors of fibronectin matrix deposition, primary screen, AH1F cells, Alexa488-fibronectin fluorescence, plate reader | inhibition, % at 12.6 µM | actives 0.086% (n = 350,000) | AH1F fibroblasts, overnight;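 active = mean inhibition across replicates of 30% or more, regardless of how many single replicates reach that level; inconclusive = mean under 30% yet at least half of replicates reach 30%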;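 note: positive control wells lacked labelled fibronectin entirely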
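Measured by – fluorescence 485/525 nm · System – AH1F fibroblast monolayer, labelled fibronectin deposition · Amount – 10000 cells per well · Buffer or medium – serum-reduced DMEM (2% serum) · Doses – single dose, pinned · Also added – fluorescent fibronectin at 24 nM final · Schedule – 1 h cell attachment, overnight exposure to compound and label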
DNA binding: DNA binders by acridine orange displacement, dose response, counter-screen for EWS/Fli inhibitor project, biochemical, fluorescence polarization, cherry-pick; shares compounds with EWS-Fli inh; salmon sperm DNA acridine orange fluorescence polarization; actives 2% (n = 640); AC35, µM (doses to about 68 µM), without a hit: at the top dose activity change, negative = DNA binding;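 active = fitted curve reaches a 35% signal fall AC35 below twice the sample's top valid tested dose, actives reach about 48 µM in these data; inactive = the rest, including activity in the rising direction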;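 note: lower polarization ratio signals compound binding to DNA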
* marks the source's active call; other numbers are inactive results; ? = inconclusive; . = not tested or not shown; ! = not active in a repeat; [ ] = remark or other dose.

SMILES	MLL AF4-AF9 inh	Env fusion inh	EWS-Fli inh	PAX8 reporter	Glyco luc inh	FN deposit inh	DNA binding
CC(=O)N(C)C[C@@H]1Oc2cc(C#Cc3cccnc3)ccc2S(=O)(=O)N([C@H](C)CO)C[C@H]1C	-2	30[16.7 µM]	11	.	.	4	.
C[C@@H]1CN([C@@H](C)CO)C(=O)c2cccc(NS(=O)(=O)c3ccc(Cl)cc3)c2O[C@@H]1CN(C)Cc1ccc(C(=O)Nc2ccccc2N)cc1	2	-152[16.7 µM]	53*	.	.	3	-13%
C[C@@H]1CN([C@H](C)CO)C(=O)c2cc(NC(=O)Nc3ccccc3)ccc2O[C@@H]1CN(C)Cc1ccc(C(=O)Nc2ccccc2N)cc1	-1	-20[16.7 µM]	55*	-12	.	.	-11%
Cc1cc(O)c(C(C)C)cc1NC(=O)Nc1ccc([N+](=O)[O-])cc1	12	-25	-10	-34	-5	-6	.
O=C(NC1CCCC1)N1CCCCN2[C@@H](CO)[C@@H](c3ccc(/C=C/c4ccccc4)cc3)[C@@H]2C1	28*	.	73*	104*	.	.	9%
C[C@@H]1CN([C@@H](C)CO)C(=O)c2cccc(NS(=O)(=O)c3ccccc3)c2O[C@@H]1CN(C)Cc1ccc(C(=O)Nc2ccccc2N)cc1	0	-116[16.7 µM]	52*	37	.	.	0%
C/C=C/c1ccc(C2[C@@H]3CN(C(=O)Cc4ccccc4)C[C@H]2N3)cc1 (stereo partly drawn)	-1	.	55*!	-5	.	-3	-2%
COc1ccc(C=C2C(=O)c3ccccc3C2=O)cc1O	4	22	4	5	1	-3	.
COc1cc(-c2coc3c(C(=O)NCc4ccc(C(F)(F)F)cc4)cccc23)ccc1O	3	38	62*	14	3	2	7%
COc1cc2c(cc1OC)C(C)N(C(=O)c1cc(Cl)nc(Cl)c1)CC2 (stereo not drawn)	0	-18	56*	14	12	5	1%
COC(=O)C[C@@H]1CC[C@@H]2[C@H](COc3ccc(NC(=O)c4ccc(F)c(F)c4)cc3C(=O)N2C)O1	-1	-5[16.7 µM]	72*	-4	.	17	-2%
O=C(/C=C/c1cc(Br)ccc1O)c1ccco1	8	-32	59*	13	14	3	-17%
CCCNC(=O)N1CCC2(CC1)CN(C(=O)CC)[C@H](CO)c1c2c2ccc(OC)cc2n1C	-14	.	7	.	.	.	.
O=c1oc2cc(O)ccc2s1	-10	-82	60*	-8	8	-4	-3%
COc1ccc(CCCNC(=O)C2Cc3c(-c4ccc5c(c4)OCO5)ccnc3O2)cc1 (stereo not drawn)	0	-24	53*	28	16	2	-2%
COc1ccc(CC(N)c2csc(NC(=O)Nc3cccc(C(F)(F)F)c3)n2)cc1 (stereo not drawn)	9	?	53*	-3	-2	7	-4%
COC(=O)C[C@@H]1CC[C@@H]2[C@@H](COc3ccc(NC(=O)Nc4cccc(C#N)c4)cc3C(=O)N2C)O1	0	.	76*	-5	.	-3	7%
O=C(C[C@@H]1CC[C@H](NC(=O)C2CCOCC2)[C@@H](CO)O1)Nc1ccc(-c2ccccc2)cc1	-1	-2[16.7 µM]	-23	-4	.	.	.
C[C@@]12C(=O)N(CC3CCCO3)CC(=O)N1[C@@H]1c3ccccc3OC[C@@H]1[C@@H]2c1ccccc1 (stereo partly drawn)	-1	.	2	13	9	13	.
C[C@@H]1CN([C@H](C)CO)C(=O)Cc2cc(NC(=O)Nc3ccc(F)cc3)ccc2O[C@@H]1CN(C)Cc1ccncc1	1	.	-8	1	.	.	.
COC(=O)c1cccc(NC(=O)NC(=O)c2ccc(Cl)cc2)c1	3	-9	87*	-21	-1	12	-7%
COc1ccc(S(=O)(=O)N(C)C[C@@H]2Oc3c(NC(=O)CCCCCC(=O)Nc4ccccc4N)cccc3C(=O)N([C@H](C)CO)C[C@H]2C)cc1	-2	.	8	-13	.	.	.
Cc1ccc(/C=C2\SC(=S)N(CCCC(=O)NNC(=O)c3ccccc3O)C2=O)cc1	5	96*	82*	64*	-8	10	9%
C=CCOc1ccc(CN(C)Cc2nc3cc(C(F)(F)F)ccc3c(=O)[nH]2)cc1	-12	14	5	-9	4	0	.
O=C(NNC1=Nc2ccccc2SC1)c1ccc(F)cc1	2	-9	30	-7	17	-2	.
SMILES	MLL AF4-AF9 inh	Env fusion inh	EWS-Fli inh	PAX8 reporter	Glyco luc inh	FN deposit inh	DNA binding
C[C@@H]1CN([C@@H](C)CO)C(=O)c2cc(N(C)C)ccc2O[C@H]1CN(C)Cc1ccc(C(=O)Nc2ccccc2N)cc1	9	9[16.7 µM]	63*	-21	.	-13	-7%
Cc1ccc(S(=O)(=O)N(C)C[C@H]2Oc3ccc(NC(=O)Cn4cnnn4)cc3C(=O)N([C@H](C)CO)C[C@@H]2C)cc1	-2	.	-9	.	.	.	.
C[C@@H]1CN([C@H](C)CO)C(=O)Cc2cc(N(C)C)ccc2O[C@H]1CN(C)Cc1ccc(C(=O)Nc2ccccc2N)cc1	6	10[16.7 µM]	59*	16	.	-3	-9%
C[C@@H]1CN([C@@H](C)CO)C(=O)Cc2cc(NC(=O)C3CCCCC3)ccc2O[C@H]1CN(C)Cc1ccc(C(=O)Nc2ccccc2N)cc1	-6	-19[16.7 µM]	52*	.	.	3	-7%
C[C@H](CO)N1C[C@H](C)[C@@H](CN(C)Cc2ccc(C(=O)O)cc2)Oc2ccc(NS(=O)(=O)c3ccccc3)cc2CC1=O	-2	-12[16.7 µM]	-10	.	.	-4	.
Nc1ccn([C@@H]2O[C@H](CO)[C@@H](O)C2O)c(=O)n1 (stereo partly drawn)	3	.	51*	25	-4	-2	-7%
CO[C@@H]1CN(C)C(=O)c2cc(NS(C)(=O)=O)ccc2OC[C@H](C)N(CC2CC2)C[C@H]1C	-1	.	-4	10	.	-1	.
C[C@@H]1CN(C)C(=O)c2cccc(N(C)C)c2O[C@@H]1CN(C)C(=O)OC(C)(C)C	.	.	.	.	.	-9	.
CC(C)NC(=O)N(C)C[C@@H]1Oc2cc(-c3cncnc3)ccc2S(=O)(=O)N([C@@H](C)CO)C[C@H]1C	0	-29[16.7 µM]	-12	.	.	-6	.
Cc1ccc(-c2ccc([C@H]3[C@H](CO)N4C(=O)CN(C(=O)c5cccnc5)C[C@@H]34)cc2)cc1	-13	.	18	-26	.	.	.
Cc1cc(C(=O)Nc2ccc3c(c2)C(=O)N(C)[C@@H]2CC[C@@H](CC(=O)NCc4ccc(-c5ccccc5)cc4)O[C@H]2CO3)no1	1	-23[16.7 µM]	66*	39	.	4	-10%

Screening data as filed in PubChem.
